In ChEMBL document CHEMBL2057101, “Fluorocyclines. 2. Optimization of the C-9 side-chain for antibacterial activity and oral efficacy” (J Med Chem, 2012) one finds MIC, survival and ED50 data, which are given here for 9 compounds.

≈ marks a conversion by molar mass, not a printed value.

Format in all cases: functional
Experiment [1] relates to Staphylococcus aureus. The experiment is described as follows: Antibacterial activity against tetracycline-susceptible Staphylococcus aureus ATCC 13709 Smith isolate SA100. The method in brief:
(§1)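 Broth microdilution MIC following CLSI methods in cation-adjusted Mueller Hinton broth, prepared fresh and held at 4 °C before testing. Defibrinated horse blood added to the medium where appropriate. Runs accepted when quality control ranges for comparator antibiotics and ATCC QC strains were met.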

For experiment [2], the system named is Staphylococcus aureus. The experiment is described as follows: Antibacterial activity against tetracycline-resistant Staphylococcus aureus isolate SA161 expressing TetM gene. An outline of the steps: as §1
In experiment [3] the test system is Staphylococcus aureus. The experiment is described as follows: Antibacterial activity against tetracycline-resistant Staphylococcus aureus isolate SA158 expressing TetK gene.
In experiment [4] the test system is Streptococcus pneumoniae. In words: Antibacterial activity against Streptococcus pneumoniae ATCC 49619 isolate 106. The method in brief: (§2)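 MIC by broth microdilution in liquid medium per CLSI, in cation-adjusted Mueller Hinton broth made fresh and held at 4 °C before testing. Horse blood (defibrinated) added to the medium where appropriate. Runs were accepted only when the comparator antibiotics and ATCC QC strains fell within their recommended ranges.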

For experiment [5], the system named is Streptococcus pneumoniae. In words: Antibacterial activity against tetracycline-resistant Streptococcus pneumoniae isolate 160 expressing tetM gene.
In experiment [6] the test system is Escherichia coli. The experiment is described as follows: Antibacterial activity against Escherichia coli ATCC 25922 isolate 107. The method in brief: as §2
Experiment [7] deals with Escherichia coli. In words: Antibacterial activity against Escherichia coli isolate EC155 expressing tetA gene. An outline of the steps: as §2
The subject of the next experiment is Klebsiella pneumoniae. The experiment is described as follows: Antibacterial activity against Klebsiella pneumoniae ATCC 13883. An outline of the steps: as §2
In experiment [8] the test system is Staphylococcus aureus. The experiment is described as follows: Antibacterial activity against Staphylococcus aureus ATCC 13709 infected in CD-1 mouse assessed as increase in survival at 3 mg/kg, iv administered as single dose 1 hr post infection measured after 48 hrs post infection. An outline of the steps:
(§3)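 Mouse septicemia screen: S. aureus grown to log phase, diluted in 5% mucin to give 90% mortality within 48 h, inoculum 1.98 × 10⁶ CFU/mouse, 0.5 mL intraperitoneal into female CD-1 mice (18−20 g). Six mice per group. Single 30 mg/kg oral gavage or 3 mg/kg IV dose 1 h post infection. Infection controls received sterile water vehicle. Survival recorded at 48 h.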

Experiment [9] deals with Staphylococcus aureus. In words: Antibacterial activity against Staphylococcus aureus ATCC 13709 infected in CD-1 mouse assessed as increase in survival at 30 mg/kg, po administered as single dose 1 hr post infection measured after 48 hrs post infection. The method in brief: as §3
Experiment [10] concerns Staphylococcus aureus. The experiment is described as follows: Antibacterial activity against Staphylococcus aureus ATCC 13709 infected in po dosed CD-1 mouse assessed as increase in survival administered as single dose 1 hr post infection measured after 48 hrs post infection. The settings on record: ATCC 13709, po, read-out: PD50.

As a reminder, the MIC is the smallest concentration in the dilution series that meets the test's criterion for growth inhibition. As for `CN(C)[C@@H]1C(O)=C(C(N)=O)C(=O)[C@@]2(O)C(O)=C3C(=O)c4c(O)c(NS(C)(=O)=O)cc(F)c4C[C@H]3C[C@@H]12`, the MIC against Staphylococcus aureus [1] was found to be 0.13 µg/mL (≈ 0.247 µM); in the experiment on Staphylococcus aureus [2], 0.25 µg/mL (≈ 0.476 µM); in the experiment with Staphylococcus aureus [3], 4 µg/mL (≈ 7.61 µM); against Streptococcus pneumoniae [4], 0.016 µg/mL (≈ 0.0304 µM); with Streptococcus pneumoniae [5] it was 0.016 µg/mL (≈ 0.0304 µM); in the experiment on Escherichia coli [6], 0.25 µg/mL (≈ 0.476 µM). Further, the MIC with Escherichia coli [7] is > 32 µg/mL; against Klebsiella pneumoniae, 2 µg/mL (≈ 3.81 µM). The survival at 3 mg/kg with Staphylococcus aureus [8] came to 100%. For the same compound, in the experiment on Staphylococcus aureus [9], the survival at 30 mg/kg turned out to be 50%. Besides, the ED50 in the experiment with Staphylococcus aureus [10] is > 30 mg/kg.
Take `CN(C)[C@@H]1C(O)=C(C(N)=O)C(=O)[C@@]2(O)C(O)=C3C(=O)c4c(O)c(Nc5ccncn5)cc(F)c4C[C@H]3C[C@@H]12`: the MIC against Staphylococcus aureus [1] was 0.25 µg/mL (≈ 0.476 µM); against Staphylococcus aureus [2], 2 µg/mL (≈ 3.81 µM); against Staphylococcus aureus [3], 2 µg/mL (≈ 3.81 µM); against Streptococcus pneumoniae [4], 0.063 µg/mL (≈ 0.12 µM); with Streptococcus pneumoniae [5], 0.5 µg/mL (≈ 0.951 µM); in the experiment on Escherichia coli [6] it was 2 µg/mL (≈ 3.81 µM). For the same compound, the MIC is > 32 µg/mL with Escherichia coli [7] and 8 µg/mL (≈ 15.2 µM) against Klebsiella pneumoniae.
Consider `CN(C)[C@@H]1C(O)=C(C(N)=O)C(=O)[C@@]2(O)C(O)=C3C(=O)c4c(O)c(NCCNC(C)(C)C)cc(F)c4C[C@H]3C[C@@H]12`, for which the MIC with Staphylococcus aureus [1] stood at 1 µg/mL (≈ 1.83 µM); in the experiment with Staphylococcus aureus [2], 4 µg/mL (≈ 7.32 µM); against Staphylococcus aureus [3] it was 1 µg/mL (≈ 1.83 µM); with Streptococcus pneumoniae [4], 0.125 µg/mL (≈ 0.229 µM); in the experiment with Streptococcus pneumoniae [5] it was 0.25 µg/mL (≈ 0.457 µM); in the experiment with Escherichia coli [6] it was 2 µg/mL (≈ 3.66 µM). The minimal inhibitory concentration (MIC) with Escherichia coli [7] is 16 µg/mL (≈ 29.3 µM); in the experiment with Klebsiella pneumoniae it was 8 µg/mL (≈ 14.6 µM).
Take `CCCNc1cc(F)c2c(c1O)C(=O)C1=C(O)[C@]3(O)C(=O)C(C(N)=O)=C(O)[C@@H](N(C)C)[C@@H]3C[C@@H]1C2`: the MIC in the experiment on Staphylococcus aureus [1] was found to be 0.5 µg/mL (≈ 1.02 µM); against Staphylococcus aureus [2], 0.5 µg/mL (≈ 1.02 µM); against Staphylococcus aureus [3] it was 0.5 µg/mL (≈ 1.02 µM); with Streptococcus pneumoniae [4], 1 µg/mL (≈ 2.04 µM); in the experiment on Streptococcus pneumoniae [5] it was 4 µg/mL (≈ 8.17 µM); against Escherichia coli [6] it was 32 µg/mL (≈ 65.4 µM). The MIC against Escherichia coli [7] and in the experiment with Klebsiella pneumoniae was > 32 µg/mL each time.
Consider `CN(C)[C@@H]1C(O)=C(C(N)=O)C(=O)[C@@]2(O)C(O)=C3C(=O)c4c(O)c(NCC(C)(C)C)cc(F)c4C[C@H]3C[C@@H]12`, for which the minimum inhibitory concentration (MIC) is 0.25 µg/mL (≈ 0.483 µM) in the experiment with Staphylococcus aureus [1]; 2 µg/mL (≈ 3.86 µM) with Staphylococcus aureus [2]; 0.25 µg/mL (≈ 0.483 µM) in the experiment with Staphylococcus aureus [3]; 4 µg/mL (≈ 7.73 µM) with Streptococcus pneumoniae [4]; 16 µg/mL (≈ 30.9 µM) with Streptococcus pneumoniae [5]; > 32 µg/mL against Escherichia coli [6]. In addition, the MIC against Escherichia coli [7] and in the experiment on Klebsiella pneumoniae was > 32 µg/mL throughout.
As to `CN(C)[C@@H]1C(O)=C(C(N)=O)C(=O)[C@@]2(O)C(O)=C3C(=O)c4c(O)c(CNCC(C)(C)C)cc(F)c4C[C@H]3C[C@@H]12`, the MIC in the experiment on Staphylococcus aureus [1] amounted to 2 µg/mL (≈ 3.76 µM); in the experiment with Staphylococcus aureus [2], 4 µg/mL (≈ 7.52 µM); in the experiment with Staphylococcus aureus [3], 2 µg/mL (≈ 3.76 µM); against Streptococcus pneumoniae [4], 0.25 µg/mL (≈ 0.47 µM); against Streptococcus pneumoniae [5], 0.25 µg/mL (≈ 0.47 µM); with Escherichia coli [6], 4 µg/mL (≈ 7.52 µM). Further, the minimum inhibitory concentration (MIC) was found to be 16 µg/mL (≈ 30.1 µM) against Escherichia coli [7] and 8 µg/mL (≈ 15 µM) in the experiment with Klebsiella pneumoniae.
For `CN(C)[C@@H]1C(O)=C(C(N)=O)C(=O)[C@@]2(O)C(O)=C3C(=O)c4c(O)c(CNC(=O)CNC(C)(C)C)cc(F)c4C[C@H]3C[C@@H]12`, the MIC was 16 µg/mL (≈ 27.8 µM) against Staphylococcus aureus [1]; > 32 µg/mL with Staphylococcus aureus [2]; 16 µg/mL (≈ 27.8 µM) in the experiment on Staphylococcus aureus [3]; 0.5 µg/mL (≈ 0.87 µM) in the experiment on Streptococcus pneumoniae [4]; 4 µg/mL (≈ 6.96 µM) against Streptococcus pneumoniae [5]; 32 µg/mL (≈ 55.7 µM) in the experiment on Escherichia coli [6]. Also, the minimal inhibitory concentration (MIC) against Escherichia coli [7] and against Klebsiella pneumoniae was > 32 µg/mL throughout.
`CN(C)[C@@H]1C(O)=C(C(N)=O)C(=O)[C@@]2(O)C(O)=C3C(=O)c4c(O)c(NC(=O)[C@@H]5CCCN5)cc(F)c4C[C@H]3C[C@@H]12`: the minimal inhibitory concentration (MIC) came out at 0.25 µg/mL (≈ 0.459 µM) in the experiment with Staphylococcus aureus [1]; 0.5 µg/mL (≈ 0.918 µM) against Staphylococcus aureus [2]; 0.5 µg/mL (≈ 0.918 µM) in the experiment on Staphylococcus aureus [3]; 0.016 µg/mL (≈ 0.0294 µM) against Streptococcus pneumoniae [4]; 0.016 µg/mL (≈ 0.0294 µM) in the experiment on Streptococcus pneumoniae [5]; 1 µg/mL (≈ 1.84 µM) in the experiment with Escherichia coli [6]. Besides, the MIC with Escherichia coli [7] is 16 µg/mL (≈ 29.4 µM); against Klebsiella pneumoniae, 1 µg/mL (≈ 1.84 µM). Besides, the survival at 3 mg/kg in the experiment with Staphylococcus aureus [8] came to 100%. Also, the survival at 30 mg/kg in the experiment with Staphylococcus aureus [9] stood at 0%.
As to `CN(C)[C@@H]1C(O)=C(C(N)=O)C(=O)[C@@]2(O)C(O)=C3C(=O)c4c(O)c(NC(=O)CN5CCCC5)cc(F)c4C[C@H]3C[C@@H]12` [ERAVACYCLINE], the minimum inhibitory concentration (MIC) against Staphylococcus aureus [1], in the experiment on Staphylococcus aureus [2], against Staphylococcus aureus [3], against Streptococcus pneumoniae [4], with Streptococcus pneumoniae [5] and with Escherichia coli [6] was 0.016 µg/mL (≈ 0.0286 µM) throughout. The minimum inhibitory concentration (MIC) against Escherichia coli [7] came out at 1 µg/mL (≈ 1.79 µM); against Klebsiella pneumoniae it was 0.125 µg/mL (≈ 0.224 µM).
